Measured values as given in ChEMBL document CHEMBL4138113, “Novel propanamides as fatty acid amide hydrolase inhibitors” (Eur J Med Chem, 2017).
Active and inactive are the calls of the source. The rule behind the calls is not given here.

How the values were obtained:
[1] = molecular target: Fatty-acid amide hydrolase 1 (Homo sapiens, UniProt O00519, T488A); experiment: Inhibition of FAAH T488A mutant (unknown origin) expressed in human HeLa cells using [3H]AEA as substrate after 2 hrs by liquid scintillation counting analysis; format: cell-based
Chain of Fatty-acid amide hydrolase 1 (Homo sapiens, UniProt O00519, T488A) (O00519 whole entry T488A): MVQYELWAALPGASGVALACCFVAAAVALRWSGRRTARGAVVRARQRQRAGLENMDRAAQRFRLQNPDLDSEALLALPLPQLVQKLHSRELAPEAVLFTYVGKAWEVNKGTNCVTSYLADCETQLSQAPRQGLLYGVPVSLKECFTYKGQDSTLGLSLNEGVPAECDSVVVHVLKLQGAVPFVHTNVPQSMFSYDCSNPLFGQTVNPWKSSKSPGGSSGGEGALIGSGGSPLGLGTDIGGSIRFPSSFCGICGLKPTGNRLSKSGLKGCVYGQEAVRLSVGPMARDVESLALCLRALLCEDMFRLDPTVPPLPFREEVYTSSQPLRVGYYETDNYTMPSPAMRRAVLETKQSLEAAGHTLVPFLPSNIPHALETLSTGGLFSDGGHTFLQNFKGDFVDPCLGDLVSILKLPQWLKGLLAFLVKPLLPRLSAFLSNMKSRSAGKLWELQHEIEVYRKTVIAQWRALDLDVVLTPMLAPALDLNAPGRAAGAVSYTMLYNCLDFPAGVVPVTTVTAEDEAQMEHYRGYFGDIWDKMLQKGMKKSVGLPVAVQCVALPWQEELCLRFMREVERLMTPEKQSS

[2] = molecular target: T1, Prostaglandin G/H synthase 1 (Ovis aries) (UniProt P05979); experiment: Inhibition of ovine COX1 using arachidonic acid as substrate after 5 mins
T1 sequence (whole entry): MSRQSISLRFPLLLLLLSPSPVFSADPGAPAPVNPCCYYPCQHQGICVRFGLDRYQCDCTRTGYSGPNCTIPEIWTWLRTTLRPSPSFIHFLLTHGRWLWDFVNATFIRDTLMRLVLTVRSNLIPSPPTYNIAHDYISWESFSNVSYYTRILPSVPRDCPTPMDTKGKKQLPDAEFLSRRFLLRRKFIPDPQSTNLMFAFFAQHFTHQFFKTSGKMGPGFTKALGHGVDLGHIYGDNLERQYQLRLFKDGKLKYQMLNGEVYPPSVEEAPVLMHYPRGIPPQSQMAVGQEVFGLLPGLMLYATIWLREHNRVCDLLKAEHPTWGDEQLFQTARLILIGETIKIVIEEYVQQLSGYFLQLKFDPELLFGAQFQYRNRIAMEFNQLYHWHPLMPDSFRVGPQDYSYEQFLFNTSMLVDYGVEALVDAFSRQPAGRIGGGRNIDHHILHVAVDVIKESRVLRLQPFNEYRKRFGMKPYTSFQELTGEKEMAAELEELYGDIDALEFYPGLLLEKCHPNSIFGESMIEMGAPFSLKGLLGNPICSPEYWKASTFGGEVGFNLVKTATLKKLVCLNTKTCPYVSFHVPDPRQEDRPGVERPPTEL
Outline: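 Oxygen-electrode assay at room temperature in 0.1 M Tris-HCl, pH 7.4, with 1 µM haematin, 2 mM phenol, 5 mM EDTA and 10 µM (final) arachidonic acid or 2-AG. Compound in EtOH was added and a 5 min baseline recorded. The reaction was started with ovine COX-1 or human recombinant COX-2 (200 U), and oxygen consumption was read in 10 s blocks. Means ± SEM, n = 3-4.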

[3] = molecular target: T2, Fatty-acid amide hydrolase 1 (Homo sapiens, UniProt O00519); experiment: Inhibition of FAAH (unknown origin) expressed in human HeLa cells using [3H]AEA as substrate after 2 hrs by liquid scintillation counting analysis; format: cell-based
T2 sequence (O00519 whole entry): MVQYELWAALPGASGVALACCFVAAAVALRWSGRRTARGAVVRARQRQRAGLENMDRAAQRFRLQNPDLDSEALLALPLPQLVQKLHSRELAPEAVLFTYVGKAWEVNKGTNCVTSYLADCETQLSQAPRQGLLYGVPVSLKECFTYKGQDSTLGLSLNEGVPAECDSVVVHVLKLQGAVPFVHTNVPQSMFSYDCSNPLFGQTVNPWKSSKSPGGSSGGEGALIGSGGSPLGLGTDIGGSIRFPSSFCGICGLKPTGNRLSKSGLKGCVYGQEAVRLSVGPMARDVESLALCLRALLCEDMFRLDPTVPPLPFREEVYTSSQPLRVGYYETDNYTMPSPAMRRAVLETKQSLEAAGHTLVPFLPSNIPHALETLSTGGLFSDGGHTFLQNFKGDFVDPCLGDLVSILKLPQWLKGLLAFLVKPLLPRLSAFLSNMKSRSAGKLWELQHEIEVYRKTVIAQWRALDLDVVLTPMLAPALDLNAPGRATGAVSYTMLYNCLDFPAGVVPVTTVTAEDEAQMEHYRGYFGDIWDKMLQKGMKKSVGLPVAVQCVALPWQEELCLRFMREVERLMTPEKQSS

[4] = molecular target: T3, Fatty-acid amide hydrolase 1 (Rattus norvegicus) (UniProt P97612); experiment: Reversible inhibition of rat brain FAAH at 0.2 to 2 uM using [3H]AEA as substrate preincubated for 60 mins followed by substrate addition by liquid scintillation counting analysis
T3 sequence (whole entry): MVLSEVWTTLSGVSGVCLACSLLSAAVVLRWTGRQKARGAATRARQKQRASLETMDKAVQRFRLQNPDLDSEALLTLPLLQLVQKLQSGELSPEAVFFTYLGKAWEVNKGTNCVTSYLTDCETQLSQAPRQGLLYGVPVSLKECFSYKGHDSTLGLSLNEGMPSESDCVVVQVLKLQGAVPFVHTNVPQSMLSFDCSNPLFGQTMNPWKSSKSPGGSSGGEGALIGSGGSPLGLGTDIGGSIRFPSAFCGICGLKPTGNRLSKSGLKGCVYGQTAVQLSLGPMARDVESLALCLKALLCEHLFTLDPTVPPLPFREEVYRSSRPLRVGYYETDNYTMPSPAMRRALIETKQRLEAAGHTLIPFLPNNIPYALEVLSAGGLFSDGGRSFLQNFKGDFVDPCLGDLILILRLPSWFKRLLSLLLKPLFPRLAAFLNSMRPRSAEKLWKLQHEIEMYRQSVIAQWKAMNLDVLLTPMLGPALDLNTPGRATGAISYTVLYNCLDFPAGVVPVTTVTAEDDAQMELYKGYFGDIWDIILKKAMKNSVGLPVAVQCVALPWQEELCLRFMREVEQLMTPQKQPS
Outline: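 Rat brain homogenate at 20-fold normal strength was preincubated with vehicle or compound for 60 min, then diluted 20-fold and assayed with [3H]AEA for 10 min at 37 °C. In parallel, compound was added to vehicle-preincubated aliquots at the post-dilution free concentrations and at the undiluted final concentrations. Tritium was counted after charcoal separation.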

Q: How did the IC50 [1] turn out when `Cc1cccnc1NC(=O)C(C)c1ccc(Nc2ccnc(C(F)(F)F)c2)cc1` (centres undefined) was run?
A: The IC50 was 1.9 to 9.4 µM.

Q: What about the inhibition [2] of the same compound?
A: Its inhibition is “inactive”.

Q: And the IC50 [3]?
A: Its IC50 is 2.2 to 6.5 µM.

Q: And the inhibition [4]?
A: The inhibition was “Active”.
